Activity calls are given as the source filed them. No cut-off for these calls is given here.
Tests used:
[1] = Cytotoxicity against human HCT116 cells after 5 days by sulforhodamine B assay; assay type: functional, HCT-116
In short: (§1)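 Cancer lines were seeded at 800–6000 cells per well according to growth rate, 24 h before compound overlay. After culture, cells were fixed in situ and stained with sulforhodamine B. GI50 values were derived by curve fitting.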

[2] = molecular target: T1, Dual specificity protein kinase TTK (Homo sapiens, UniProt P33981); experiment: Inhibition of amino terminal GST-fused full length human TTK using His6-SUMO-TTK-N as substrate preincubated for 15 mins prior to ATP addition by indirect ELISA detection system
T1 sequence (P33981 whole entry): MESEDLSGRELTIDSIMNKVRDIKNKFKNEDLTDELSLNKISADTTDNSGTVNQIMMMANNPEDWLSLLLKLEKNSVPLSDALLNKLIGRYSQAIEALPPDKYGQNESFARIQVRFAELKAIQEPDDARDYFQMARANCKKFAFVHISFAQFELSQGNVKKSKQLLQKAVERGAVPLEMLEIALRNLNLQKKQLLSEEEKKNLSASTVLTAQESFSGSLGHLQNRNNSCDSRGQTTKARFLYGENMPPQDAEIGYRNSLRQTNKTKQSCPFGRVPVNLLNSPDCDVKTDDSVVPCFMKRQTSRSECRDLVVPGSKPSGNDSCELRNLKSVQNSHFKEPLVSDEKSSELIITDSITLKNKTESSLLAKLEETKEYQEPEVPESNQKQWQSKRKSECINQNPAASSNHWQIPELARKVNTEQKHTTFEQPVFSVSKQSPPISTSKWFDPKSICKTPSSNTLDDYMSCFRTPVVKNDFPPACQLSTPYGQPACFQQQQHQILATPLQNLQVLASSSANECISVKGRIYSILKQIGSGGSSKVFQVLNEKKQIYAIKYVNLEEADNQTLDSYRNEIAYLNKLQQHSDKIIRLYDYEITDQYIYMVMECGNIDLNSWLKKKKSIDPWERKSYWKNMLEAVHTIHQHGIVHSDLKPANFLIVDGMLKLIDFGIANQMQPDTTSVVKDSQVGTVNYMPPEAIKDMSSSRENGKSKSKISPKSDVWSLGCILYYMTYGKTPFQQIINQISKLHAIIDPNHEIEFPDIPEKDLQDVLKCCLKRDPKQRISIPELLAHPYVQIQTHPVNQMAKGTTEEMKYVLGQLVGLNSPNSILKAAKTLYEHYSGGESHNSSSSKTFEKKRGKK

[3] = molecular target: Aurora kinase B/Inner centromere protein (Homo sapiens, UniProt Q96GD4); experiment: Inhibition of AURKB/INCENP (unknown origin) preincubated for 15 mins prior to ATP addition by FRET-based homogenous assay; assay type: protein-complex assay
Aurora kinase B/Inner centromere protein, sequence (Q96GD4 whole entry): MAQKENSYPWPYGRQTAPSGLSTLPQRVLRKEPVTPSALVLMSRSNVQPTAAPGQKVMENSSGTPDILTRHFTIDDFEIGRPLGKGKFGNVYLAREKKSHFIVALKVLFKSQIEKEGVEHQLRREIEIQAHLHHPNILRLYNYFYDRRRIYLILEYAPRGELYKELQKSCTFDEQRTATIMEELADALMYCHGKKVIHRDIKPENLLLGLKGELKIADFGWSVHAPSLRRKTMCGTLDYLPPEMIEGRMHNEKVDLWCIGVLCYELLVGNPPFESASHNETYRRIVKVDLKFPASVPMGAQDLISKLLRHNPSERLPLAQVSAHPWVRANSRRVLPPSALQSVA
Aurora kinase B/Inner centromere protein, sequence (Q9NQS7 whole entry, further chain): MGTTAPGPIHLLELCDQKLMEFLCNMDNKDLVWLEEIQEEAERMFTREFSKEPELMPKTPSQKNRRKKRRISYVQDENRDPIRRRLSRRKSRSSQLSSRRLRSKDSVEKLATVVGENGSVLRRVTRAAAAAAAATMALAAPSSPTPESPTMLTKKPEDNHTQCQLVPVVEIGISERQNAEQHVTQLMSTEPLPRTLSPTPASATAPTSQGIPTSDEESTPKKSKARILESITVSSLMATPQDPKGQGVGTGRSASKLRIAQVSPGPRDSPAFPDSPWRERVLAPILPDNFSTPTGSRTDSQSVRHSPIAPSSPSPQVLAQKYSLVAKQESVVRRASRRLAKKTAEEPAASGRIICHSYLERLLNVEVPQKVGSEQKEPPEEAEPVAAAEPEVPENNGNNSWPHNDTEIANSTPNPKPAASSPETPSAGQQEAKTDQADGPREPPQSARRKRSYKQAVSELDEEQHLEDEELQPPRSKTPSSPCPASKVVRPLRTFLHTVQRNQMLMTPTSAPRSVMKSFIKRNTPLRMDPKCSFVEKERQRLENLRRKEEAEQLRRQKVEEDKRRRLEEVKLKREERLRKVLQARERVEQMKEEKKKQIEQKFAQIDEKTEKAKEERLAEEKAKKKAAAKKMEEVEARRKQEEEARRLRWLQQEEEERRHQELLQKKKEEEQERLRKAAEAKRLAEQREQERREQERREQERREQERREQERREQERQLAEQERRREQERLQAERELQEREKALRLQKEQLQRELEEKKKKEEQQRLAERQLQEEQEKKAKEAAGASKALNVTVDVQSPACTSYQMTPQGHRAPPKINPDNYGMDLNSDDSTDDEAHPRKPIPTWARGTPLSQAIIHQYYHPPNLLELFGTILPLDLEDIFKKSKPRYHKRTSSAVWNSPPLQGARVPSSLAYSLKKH
In short: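 The enzyme was AURKB/INCENP in a FRET-based homogeneous assay run to kit specifications, with ATP at 128 μM. […] Each IC50 came from a single determination, reported with its standard fitting error.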

[4] = AUCinfinity in Sprague-Dawley rat at 5 mg/kg, po by LC-MS/MS analysis; assay type: ADME, organism-based; set-up: time infinity, dose 5 mg/kg, route oral; conditions: plasma
Cytochrome P450 3A4 = Cytochrome P450 3A4 (Homo sapiens, UniProt P08684); experiment: Inhibition of human CYP3A4 using BFC as substrate preincubated for 10 mins followed by enzyme/substrate addition measured after 30 mins by fluorescence assay; assay type: ADME
Cytochrome P450 3A4, sequence (P08684 whole entry): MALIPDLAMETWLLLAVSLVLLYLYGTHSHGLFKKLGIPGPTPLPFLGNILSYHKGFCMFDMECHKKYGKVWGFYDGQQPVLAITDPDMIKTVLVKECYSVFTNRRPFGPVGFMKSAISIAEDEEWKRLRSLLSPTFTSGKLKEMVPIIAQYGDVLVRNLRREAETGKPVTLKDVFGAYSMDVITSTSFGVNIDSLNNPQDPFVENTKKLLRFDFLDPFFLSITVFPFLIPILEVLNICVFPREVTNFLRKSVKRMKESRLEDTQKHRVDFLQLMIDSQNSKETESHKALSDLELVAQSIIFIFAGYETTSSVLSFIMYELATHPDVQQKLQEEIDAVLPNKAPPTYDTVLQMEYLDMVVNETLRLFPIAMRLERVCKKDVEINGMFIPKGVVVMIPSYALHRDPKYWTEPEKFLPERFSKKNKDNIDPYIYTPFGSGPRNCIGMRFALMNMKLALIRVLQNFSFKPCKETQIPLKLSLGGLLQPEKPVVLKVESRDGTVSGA

[5] = Half life in Sprague-Dawley rat at 1 mg/kg, iv by LC-MS/MS analysis; assay type: ADME, organism-based; set-up: dose 1 mg/kg, route intravenous; conditions: in vivo
MDA-MB-468 = experiment: Cytotoxicity against human MDA-MB-468 cells after 5 days by sulforhodamine B assay; assay type: functional; in short: as §1
[6] = Clearance in Sprague-Dawley rat at 1 mg/kg, iv by LC-MS/MS analysis; assay type: ADME, organism-based; set-up: dose 1 mg/kg, route intravenous; conditions: in vivo
[7] = Cytotoxicity against human OVCAR3 cells after 5 days by sulforhodamine B assay; assay type: functional, OVCAR-3
[8] = AUCinfinity in Sprague-Dawley rat at 1 mg/kg, iv by LC-MS/MS analysis; assay type: ADME, organism-based; set-up: time infinity, dose 1 mg/kg, route intravenous; conditions: plasma
[9] = (§2) Half life in mouse liver microsomes at 1 uM by LC-MS analysis; assay type: ADME; conditions: liver microsomes
[10] = (§3) Cmax in athymic CD1 nude mouse at 10 mg/kg, po by LC-MS/MS analysis; assay type: ADME, organism-based; set-up: dose 10 mg/kg, route oral; conditions: athymic CD1 nude, in vivo
[11] = Oral bioavailability in Sprague-Dawley rat at 5 mg/kg by LC-MS/MS analysis; assay type: ADME, organism-based; conditions: in vivo
[12] = (§4) AUCinfinity in athymic CD1 nude mouse at 10 mg/kg, po by LC-MS/MS analysis; assay type: ADME, organism-based, Plasma; set-up: time infinity, dose 10 mg/kg, route oral; conditions: athymic CD1 nude, plasma
Liver microsome = experiment: Half life in rat liver microsomes at 1 uM by LC-MS analysis; assay type: ADME; conditions: microsomes, 1 µM
[13] = molecular target: T1, Dual specificity protein kinase TTK; experiment: Inhibition of TTK (unknown origin) using p38 MAPK as substrate by fluorescence assay
Liver = experiment: as §2; assay type: ADME; conditions: microsomes, 1 µM
[14] = Toxicity in po dosed athymic CD1 nude mouse assessed as body weight loss in excess 20% and deemed moribund administered as qd for 21 days measured 3 times per week during compound dosing; assay type: organism-based; conditions: in vivo
[15] = Antitumor activity against human HCT116 cells xenografted in athymic CD1 nude mouse assessed as tumor growth inhibition at 150 mg/kg, po qd administered for 21 days measured 3 times per week during compound dosing relative to vehicle-treated control; assay type: functional; conditions: HCT-116, 504 h, read-out: TGI
In short: (§5)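 HCT116 cells (5 million) were injected subcutaneously into the right flank of 6–8 week old female athymic CD-1 nude mice. At a mean tumor volume of 80–120 mm³, mice were randomized (n = 8). Dosing was oral, daily for 21 days, in 10% NMP/40% PEG400/50% DI water, at the MTD and ~2/3 MTD. Tumors were measured three times weekly, volume x²y/2, and TGI was taken against vehicle.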

[16] = Antitumor activity against human HCT116 cells xenografted in athymic CD1 nude mouse assessed as tumor growth inhibition at 100 mg/kg, po qd administered for 21 days measured 3 times per week during compound dosing relative to vehicle-treated control; assay type: functional; conditions: HCT-116, 504 h, read-out: TGI; in short: as §5
Mus musculus [17] = experiment: as §3; assay type: ADME, organism-based; set-up: dose 10 mg/kg, route oral; conditions: in vivo
Mus musculus [18] = experiment: as §4; assay type: ADME, organism-based, Plasma; set-up: time infinity, dose 10 mg/kg, route oral; conditions: in vivo
[19] = Induction of apoptosis in human HCT116 cells assessed as upregulation of phospho-H2AX level after 24 hrs; assay type: functional, cell-based; conditions: HCT-116
HCT-116 [20] = experiment: Induction of cytokinesis with gain or loss in chromosomes in human HCT116 cells at 500 nM after 28 hrs by DAPI-staining based fluorescence microscopic analysis; assay type: functional, cell-based
[21] = Cell cycle arrest in human HCT116 cells assessed as 16N cells at 3 uM measured at 48 hrs by flow cytometric analysis relative to control; assay type: functional, cell-based; conditions: HCT-116
In short: (§6)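 HCT116 cells in 6-well plates were exposed to compound or DMSO for 48 h at 37 °C, 5% CO₂. Cells were trypsinized, fixed in cold 70% ethanol and stained overnight at 4 °C with 50 μg/mL propidium iodide plus RNaseA. DNA content was read by flow cytometry, and 8N and 16N fractions were normalized to the DMSO control.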

[22] = Cell cycle arrest in human HCT116 cells assessed as 8N cells at 0.05 uM measured at 48 hrs by flow cytometric analysis relative to control; assay type: functional, cell-based; conditions: HCT-116; in short: as §6
HCT-116 [23] = experiment: Induction of apoptosis in human HCT116 cells assessed as induction of PARP cleavage after 24 hrs; assay type: functional, cell-based
[24] = Cell cycle arrest in human HCT116 cells assessed as 16N cells at 0.1 uM measured at 48 hrs by flow cytometric analysis relative to control; assay type: functional, cell-based; conditions: HCT-116; in short: as §6
[25] = Cell cycle arrest in human HCT116 cells assessed as 16N cells at 1 uM measured at 48 hrs by flow cytometric analysis relative to control; assay type: functional, cell-based; conditions: HCT-116; in short: as §6
[26] = Cell cycle arrest in human HCT116 cells assessed as 16N cells at 0.2 uM measured at 48 hrs by flow cytometric analysis relative to control; assay type: functional, cell-based; conditions: HCT-116; in short: as §6
[27] = Cell cycle arrest in human HCT116 cells assessed as 8N cells at 0.5 uM measured at 48 hrs by flow cytometric analysis relative to control; assay type: functional, cell-based; conditions: HCT-116; in short: as §6
[28] = Induction of apoptosis in human HCT116 cells assessed as upregulation of p53 level after 24 hrs; assay type: functional, cell-based; conditions: HCT-116
[29] = Cell cycle arrest in human HCT116 cells assessed as 8N cells at 3 uM measured at 48 hrs by flow cytometric analysis relative to control; assay type: functional, cell-based; conditions: HCT-116; in short: as §6
[30] = Cell cycle arrest in human HCT116 cells assessed as 8N cells at 0.1 uM measured at 48 hrs by flow cytometric analysis relative to control; assay type: functional, cell-based; conditions: HCT-116; in short: as §6
[31] = Cell cycle arrest in human HCT116 cells assessed as 16N cells at 0.05 uM measured at 48 hrs by flow cytometric analysis relative to control; assay type: functional, cell-based; conditions: HCT-116; in short: as §6
[32] = Cell cycle arrest in human HCT116 cells assessed as 8N cells at 0.2 uM measured at 48 hrs by flow cytometric analysis relative to control; assay type: functional, cell-based; conditions: HCT-116; in short: as §6
[33] = Cell cycle arrest in human HCT116 cells assessed as 8N cells at 1 uM measured at 48 hrs by flow cytometric analysis relative to control; assay type: functional, cell-based; conditions: HCT-116; in short: as §6
[34] = Cell cycle arrest in human HCT116 cells assessed as 16N cells at 0.5 uM measured at 48 hrs by flow cytometric analysis relative to control; assay type: functional, cell-based; conditions: HCT-116; in short: as §6
HCT-116 [35] = experiment: Cytotoxicity against human HCT116 cells assessed as decrease in cell viability after 24 hrs; assay type: functional, cell-based

| SMILES | GI50 [1] [nM] | IC50 [2] [nM] | IC50 [3] [nM] | AUC(0-inf) [4] [ng·h/mL] | IC50 (Cytochrome P450 3A4) [nM] | half-life [5] [min] | GI50 (MDA-MB-468) [nM] | clearance [6] [mL/min/kg] | GI50 [7] [nM] | AUC(0-inf) [8] [ng·h/mL] | bioavailability [11] [%] | t1/2 (Liver microsome) [min] | also measured |
| --- | --- | --- | --- | --- | --- | --- | --- | --- | --- | --- | --- | --- | --- |
| O=C(N[C@H](c1ccccn1)C1CCCC1)c1ccc2[nH]nc(-c3ccc(N4[C@H]5CC[C@H]4CC(O)C5)cc3)c2c1 (stereo in doubt; 76) | 8 | 4.3 | > 6300 | 130 | 820 | 46.8 | 20 | 91 | 50 | 190 | 13 | > 60 | half-life at 1 µM [9]: > 60 min; Cmax [10]: 1500 ng/mL; AUC(0-inf) [12]: 2600 ng·h/mL |
| CC(C)(O)CNc1cc(NC2CCCCC2)nn2c(-c3ccc(C(=O)NC4CC4)cc3)cnc12 |  |  |  |  |  |  |  |  |  |  |  |  | IC50 [13]: 13 nM |
| O=C(N[C@H](c1ccccn1)C1CCCC1)c1ccc2[nH]nc(-c3ccc(N4[C@H]5CC[C@H]4CC(O)C5)cc3)c2c1 (stereo in doubt; 88) | 38 | 1.8 | 6600 |  | 800 |  | 74 |  | 130 |  |  | 21 | t1/2 (Liver): 35 min |
| O=C(N[C@H](c1ccccn1)C1CC1)c1ccc2[nH]nc(-c3ccc(N4[C@H]5CC[C@H]4CC(O)C5)cc3)c2c1 (stereo in doubt; 86) |  | 1.6 | 790 | 430 | 1700 | 54 | 90 | 46 | 170 | 360 | 24 |  | MTD at 504 h [14]: 150 mg/kg; inhibition in vivo at 150 mg/kg [15]: 53%; inhibition in vivo at 100 mg/kg [16]: 5%; Cmax (Mus musculus [17]): 800 ng/mL; AUC (Mus musculus [18]): 1600 ng·h/mL |
| O=C(N[C@@H](c1ccccn1)C1CC1)c1ccc2[nH]nc(-c3ccc(N4[C@H]5CC[C@H]4CC(O)C5)cc3)c2c1 (stereo in doubt; 75) |  |  |  |  |  |  |  |  |  |  |  |  | Activity [19]: Active; Activity (HCT-116 [20]): Active; Activity [21]: 2.9%; Activity [22]: 1%; Activity (HCT-116 [23]): Active; Activity [24]: 0.2%; Activity [25]: 2.3%; Activity [26]: 1.4%; Activity [27]: 8.3%; Activity [28]: Active; Activity [29]: 9.4%; Activity [30]: 1.8%; Activity [31]: 0%; Activity [32]: 5.8%; Activity [33]: 7.9%; Activity [34]: 2.7%; Activity (HCT-116 [35]): Active |

From ChEMBL document CHEMBL3421533, “The Discovery of Orally Bioavailable Tyrosine Threonine Kinase (TTK) Inhibitors: 3-(4-(heterocyclyl)phenyl)-1H-indazole-5-carboxamides as Anticancer Agents” (J Med Chem, 2015)
